Results reported in publication PMC2574667 (Journal of Medicinal Chemistry, 2008).
Entries after “also recorded” stand apart in the source; their conditions may differ. Read-outs that look alike come from different tables or passages of the source. Blank lines part the entries; values can stand above or below the molecule they belong to.

Experiments:
[1] = format: physicochemical
Procedure, shortened: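 Hydrolysis at 37 °C was run in 0.1 M phosphate pH 7.4 or 0.05 M citrate pH 3.8–4.6, in light-protected sealed bottles. Daily aliquots were scanned 200–400 nm for up to 11 days. First-order k came from ln(At − Ainf) versus time, with Ainf extrapolated when the reaction was incomplete. Runs in 1.0 M NaOH were followed directly in a thermostated spectrophotometer cell. Other media: NaOH, glycine/NaOH pH 10, phosphate pH 8.1.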

[2] = first order in hydroxide ion; cited from earlier work
[3] = Nitrite accumulation; format: physicochemical; conditions: 37 °C; for nitrite recovery: 24 h incubation, PBS and cell culture medium containing 2.5% fetal calf serum
Procedure, shortened: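 Compound at 0.25–1 mM was incubated 24 h at 37 °C, without cells, in PBS or in RPMI containing 2.5% fetal calf serum. NO release was estimated as accumulated nitrite by Griess assay. Solutions assayed immediately after dissolution served as the zero point.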

[4] = tested on: N-acetylglucosaminidase from jack bean; assay: Glycosidase-induced hydrolysis, jack bean enzyme; format: biochemical; conditions: 37 °C; for k, first order rate constant of enzymatic hydrolysis: JB enzyme 0.11 units/mL, 0.1 M phosphate pH 7.4, ultraviolet spectrophotometry
Procedure, shortened: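 Jack bean β-N-acetylglucosaminidase (0.11 units/mL) was incubated with substrate (0.09–0.16 mM initial) at 37 °C in 0.1 M phosphate, pH 7.4, with 0.05 mM DTPA. NO was detected by chemiluminescence until evolution ceased, and the trace was integrated per mole of compound. Nitrite in the remaining solution was measured by Griess. First-order rate constants came from UV absorbance at 227 or 256 nm. Enzyme activity was checked with PNP-NAG at 25 °C.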

[5] = tested on: intracellular L. major amastigotes; assay: Assay for leishmanicidal activity in infected macrophages; format: cell-based, Leishmania major; conditions: 125 or 250 µM, up to 72 h, macrophages from iNOS-deficient mice
Procedure, shortened: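 Macrophages were thioglycolate-elicited from the peritoneum of C57BL/6 iNOS-deficient mice, harvested 4 days after ip thioglycolate, and plated at 3 × 10^5/well in RPMI-1640 with 2.5% or 5% FBS. They were infected 4 h at 5:1 with lesion-derived MHOM/IL/81/FE/BNI amastigotes, then treated 72 h with medium and compound refreshed at 24 and 48 h. Diff-Quick counts at 0, 48 and 72 h gave parasites per 100 macrophages, as mean ±SD.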

[6] = tested on: peritoneal exudate macrophages from iNOS-deficient mice; assay: Nitrite accumulation; format: cell-based; conditions: 0.25 mM, medium with 2.5% fetal calf serum, iNOS^−/− mouse macrophages, 24 h
Procedure, shortened: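 Peritoneal exudate macrophages from iNOS-deficient mice were cultured 24 h at 37 °C in RPMI containing 2.5% fetal calf serum with 0.25 mM compound, alongside cell-free medium and PBS. Supernatants were harvested and cumulative NO was estimated as nitrite by Griess assay. Further runs used 125 or 250 µM with 0–5% FCS.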

[7] = molecular target: N-acetylglucosaminidase from human placenta (Homo sapiens, UniProt P07686); assay: Glycosidase-induced hydrolysis, human placenta enzyme; format: biochemical; conditions: HP enzyme 0.044 units/mL, 37 °C, 0.1 M phosphate pH 7.4; ultraviolet spectrophotometry
[8] = tested on: peritoneal exudate macrophages from iNOS-deficient mice; assay: Viability of macrophage monolayers; format: cell-based, mouse; conditions: concentrations tested (125 or 250 µM); trypan blue staining, MTT assay
Procedure, shortened: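 Infected macrophage monolayers from iNOS-deficient mice were exposed to compound at 125 or 250 µM. Viability was checked by microscopy with trypan blue staining of dead cells. Mitochondrial activity of the whole monolayer was read photometrically as MTT reduction to formazan, in triplicate.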

[9] = phosphate buffer, pH 7.4, half-life pH 7.4, 0.1 M phosphate pH 7.4, 37 °C

N-acetylglucosaminidase from human placenta, sequence (P07686 122-311 limits assumed): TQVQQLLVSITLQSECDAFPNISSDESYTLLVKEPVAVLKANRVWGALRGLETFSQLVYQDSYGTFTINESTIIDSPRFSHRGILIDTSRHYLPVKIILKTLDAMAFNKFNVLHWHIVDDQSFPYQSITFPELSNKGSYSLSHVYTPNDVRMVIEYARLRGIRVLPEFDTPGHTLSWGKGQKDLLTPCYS
N-acetylglucosaminidase from human placenta, sequence (P07686 315-556 limits assumed): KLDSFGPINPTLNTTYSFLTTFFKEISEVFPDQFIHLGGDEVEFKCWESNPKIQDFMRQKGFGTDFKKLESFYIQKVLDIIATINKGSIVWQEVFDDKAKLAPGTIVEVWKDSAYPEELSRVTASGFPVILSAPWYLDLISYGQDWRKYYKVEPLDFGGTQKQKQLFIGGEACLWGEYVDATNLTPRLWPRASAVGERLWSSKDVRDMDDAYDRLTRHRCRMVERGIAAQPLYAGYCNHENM

- half-life [1, 9]: > 14400 min
Structure (SMILES): CCN(CC)/[N+]([O-])=N/O[C@@H]1O[C@H](CO)[C@@H](O)[C@H](O)[C@H]1O [3a]
- rate constant kOH^– of base-induced hydrolysis [2]: 0.0053 M⁻¹ s⁻¹

- half-life ([1]; citrate buffer, pH 4.6, half-life pH 4.6, 0.05 M citrate pH 4.6, 37 °C): > 14400 min
- nitrite recovery [3]: little or no nitrite
- NO generation on incubation with N-acetylglucosaminidase ([4]; parallel incubation to 9a): Negligible NO generation
Structure (SMILES): CCN(CC)/[N+]([O-])=N/O[C@H]1O[C@H](CO)[C@@H](O)[C@H](O)[C@@H]1O [5a, O^2-(α-D-Mannopyranosyl) 1-(N, N-Diethylamino)diazen-1-ium-1,2-diolate]
- effect on number of intracellular L. major parasites [5]: borderline significance

Structure (SMILES): [O-][N+](=NO[C@H]1O[C@H](CO)[C@@H](O)[C@H](O)[C@@H]1O)N1CCCC1 [5b, O^2-(α-D-Mannopyranosyl) 1-(Pyrrolidin-1-yl)diazen-1-ium-1,2-diolate]
- effect on number of intracellular L. major parasites [5]: only one of the mannosides (5a) showed any activity

Structure (SMILES): CCN(CC)/[N+]([O-])=N/O[C@@H]1O[C@@H](C)[C@@H](O)[C@@H](O)[C@@H]1O [7a, O^2-(β-L-Fucopyranosyl) 1-(N,N-Diethylamino)diazen-1-ium-1,2-diolate]
- effect on number of intracellular L. major parasites [5]: Neither of the fucose derivatives had any perceivable effect

Structure (SMILES): C[C@@H]1O[C@H](ON=[N+]([O-])N(C)C)[C@@H](O)[C@H](O)[C@@H]1O [7c, O^2-(β-L-Fucopyranosyl) 1-(N,N-Dimethylamino)diazen-1-ium-1,2-diolate]
- effect on number of intracellular L. major parasites [5]: Neither of the fucose derivatives had any perceivable effect

Structure (SMILES): CCN(CC)/[N+]([O-])=N/O[C@@H]1O[C@H](CO)[C@@H](O)[C@H](O)[C@H]1NC(C)=O [9a, O^2-(N-Acetyl-β-D-glucosaminyl) 1-(N,N-Diethylamino)diazen-1-ium-1,2-diolate]
- increase in hydrolysis rate relative to 9b ([1]; pH 7.4 phosphate buffer): > 20 fold
- half-life [1, 9]: ~720 min
- nitrite recovery [3]: 10−20%
- increase of nitrite yield by macrophages [6]: approximately doubled
- k, first order rate constant of enzymatic hydrolysis [4]: 0.00062 s⁻¹
- k, first order rate constant of enzymatic hydrolysis [7]: 0.00041 s⁻¹
- effect on number of intracellular L. major parasites [5]: highly significant decrease; also recorded: decidedly antileishmanial
- toxicity to the macrophage host cells [8]: no observable toxicity

Structure (SMILES): CC(=O)N[C@H]1[C@H](O/N=[N+](\[O-])N2CCCC2)O[C@H](CO)[C@@H](O)[C@@H]1O [9b, O^2-(β-D-N-Acetylglucosaminyl) 1-(Pyrrolidin-1-yl)diazen-1-ium-1,2-diolate]
- hydrolysis in PBS relative to 9a ([3]; PBS, nitrite yield, 24 h): more than an order of magnitude slower
- k, first order rate constant of enzymatic hydrolysis [4]: 0.00031 s⁻¹
- k, first order rate constant of enzymatic hydrolysis [7]: 0.00036 s⁻¹
- effect on number of intracellular L. major parasites [5]: highly significant decrease; also recorded: decidedly antileishmanial
- toxicity to the macrophage host cells [8]: no observable toxicity

- half-life [1, 9]: ~720 min
Structure (SMILES): CCN(CC)/[N+]([O-])=N/O[C@H]1C[C@@H](O)[C@H](O)[C@@H](CO)O1 [11a, O^2-[2-Deoxy-β-D-glucopyranosyl] 1-(N,N-Diethylamino)diazen-1-ium-1,2-diolate]

Structure (SMILES): O=NO [Nitrite ion]
- effect on number of intracellular L. major parasites [5]: devoid of antileishmanial activity

- hydrolysis time ([1]; all pH values studied, 37 °C): within minutes
Structure (SMILES): CCN(CC)/[N+]([O-])=N\OC1CCCCO1 (centres unmarked) [compound 12, O^2-Tetrahydropyran-2-yl 1-(N,N-Diethylamino)diazen-1-ium-1,2-diolate]

Structure (SMILES): COC(=O)CCC(=O)NO[C@@H]1O[C@H](CO)[C@@H](O)[C@H](O)[C@H]1NC(C)=O [compound 13, N-(β-D-N′-Acetylglucosaminyloxy)succinamate O-Methyl Ester, reference compound]
- effect on number of intracellular L. major parasites [5]: did not have any effect
